Test results taken from ChEMBL document CHEMBL5096242, “Structure-Activity Studies of 1H-Imidazo[4,5-c]quinolin-4-amine Derivatives as A3 Adenosine Receptor Positive Allosteric Modulators” (J Med Chem, 2022).
pIC50, pKi: −log10 of the molar value. ≈ marks a conversion by molar mass, not a printed value.

What was measured:
D(3) dopamine receptor = D(3) dopamine receptor (Homo sapiens, UniProt P35462); assay: Displacement of [3H]-N-methylspiperone from human D3 receptor expressed in human HEK293T cell membrane incubated for 90 mins by radioligand binding assay
[1] = Tmax in Wistar rat plasma at 1 to 10 mg/kg, po and measured after 2 hrs; type: ADME, organism-based; conditions: dose 1-10 mg/kg
Outline: (§1)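 Fasted male Wistar rats (RccHan:WIST), 6–10 weeks old at acclimation, three per group. Dosing was 0.5 mg/kg i.v. in DMSO:20% HPBCD (10:90), or 1, 3 and 10 mg/kg by oral gavage in DMSO:Kolliphor EL:PBS (15:15:70). Jugular blood was taken at 0.083–24 h (stated for i.v.) into heparin, and plasma was frozen at −70 °C. Parameters came from non-compartmental analysis.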

[2] = Microsomal stability in rat liver microsomes assessed as parent compound remaining at 3 uM incubated for 120 mins by LC-MS/MS analysis; conditions: 2 h
[3] = Clearance in Wistar rat assessed as parent compound remaining at 3 mg/kg, po and measured upto 24 hrs; type: ADME, organism-based; conditions: in vivo; outline: as §1
[4] = Stability of the compound in simulated intestinal fluid at pH 6 to 8 assessed as compound remaining at 120 mins by LC-MS/MS analysis; conditions: simulated gi fluid, pH 6, 2 h
[5] = biological target: Sigma non-opioid intracellular receptor 1 (Homo sapiens, UniProt Q99720); assay: Displacement of [3H]-LSD from human sigma1 receptor expressed in human HEK293T cell membrane incubated for 90 mins by radioligand binding assay
[6] = Permeability across basolateral to apical side in human Caco-2 cells assessed as compound recovery at 10 uM measured upto 120 mins by LC-MS/MS analysis; type: ADME, cell-based; conditions: caco-2, 2 h
[7] = Aqueous solubility of compound at pH 7.4 by PDA spectrophotometric analysis; conditions: buffer
[8] = simulated gi fluid, pH 6, 2 h
in vivo [9] = conditions: Wistar, rat, po, 10 mg/kg
[10] = human, microsomes, 2 h, 3 µM
[11] = biological target: Voltage-gated inwardly rectifying potassium channel KCNH2 (Homo sapiens, UniProt Q12809); assay: Inhibition of human ERG stably transfected in HEK293 cells incubated for 2 hrs by TAMRA fluorescence polarization assay
[12] = biological target: Cytochrome P450 1A2 (Homo sapiens) (UniProt P05177)
[13] = Half life in Wistar rat at 0.5 mg/kg, iv and measured upto 24 hrs; type: ADME, organism-based; conditions: in vivo; outline: as §1
[14] = Cmax in Wistar rat plasma at 10 mg/kg, po and measured after 2 hrs; type: ADME, organism-based; set-up: time 2 hrs, dose 10 mg/kg, route po; conditions: in vivo; outline: as §1
[15] = Permeability across apical to basolateral side in human Caco-2 cells assessed as compound recovery at 10 uM measured upto 120 mins by LC-MS/MS analysis; type: ADME, cell-based; conditions: caco-2, 2 h
[16] = Stability of the compound in simulated gastric fluid at pH 1 to 2 assessed as compound remaining at 120 mins by LC-MS/MS analysis; conditions: simulated gi fluid, pH 1, 2 h
[17] = Stability in human plasma assessed as half life and measured after 120 mins by LC-MS/MS analysis; conditions: 2 h
[18] = Clearance in Wistar rat plasma at 10 mg/kg, po and measured upto 24 hrs; type: ADME, organism-based; outline: as §1
[19] = mouse, microsomes, 2 h, 3 µM
[20] = Stability in rat plasma assessed as half life and measured after 120 mins by LC-MS/MS analysis; conditions: 2 h
[21] = Stability in mouse plasma assessed as compound remaining and measured after 120 mins by LC-MS/MS analysis; conditions: 2 h
[22] = simulated gi fluid, pH 1, 2 h
[23] = Stability in rat plasma assessed as compound remaining and measured after 120 mins by LC-MS/MS analysis; conditions: 2 h
[24] = Half life in Wistar rat at 3 mg/kg, po and measured upto 24 hrs; conditions: in vivo
[25] = Clearance in Wistar rat plasma at 3 mg/kg, po and measured upto 24 hrs; type: ADME, organism-based; outline: as §1
[26] = Microsomal stability in mouse liver microsomes assessed as parent compound remaining at 3 uM incubated for 120 mins by LC-MS/MS analysis; conditions: 2 h
[27] = Stability in human plasma assessed as compound remaining and measured after 120 mins by LC-MS/MS analysis; conditions: 2 h
[28] = biological target: Sigma intracellular receptor 2 (Homo sapiens, UniProt Q5BJF2); assay: Displacement of [3H]-DTG from human sigma2 receptor expressed in human HEK293T cell membrane incubated for 90 mins by radioligand binding assay
[29] = Protein binding in rat plasma assessed as bound fraction at 10 uM and measured for 5 hrs by LC-MS/MS based dialysis analysis
[30] = rat, microsomes, 2 h, 3 µM
[31] = Half life in Wistar rat at 10 mg/kg, po and measured upto 24 hrs; conditions: in vivo
[32] = MRT in Wistar rat at 1 mg/kg, po and measured upto 24 hrs; type: ADME, organism-based; conditions: plasma, 3 mg/kg, in the assay text read “3 mg/kg” for “1 mg/kg”; outline: as §1
in vivo [33] = conditions: Wistar, rat, po, 3 mg/kg
[34] = Clearance in Wistar rat plasma at 1 mg/kg, po and measured upto 24 hrs; type: ADME, organism-based; outline: as §1
Cytochrome P450 1A2 = biological target: T1, Cytochrome P450 1A2 (Homo sapiens, UniProt P05177); assay: Inhibition of CYP1A2 in human liver Microsome using phenacetin as substrate in presence of NADPH by LC-MS/MS analysis
T1 sequence (P05177 whole entry): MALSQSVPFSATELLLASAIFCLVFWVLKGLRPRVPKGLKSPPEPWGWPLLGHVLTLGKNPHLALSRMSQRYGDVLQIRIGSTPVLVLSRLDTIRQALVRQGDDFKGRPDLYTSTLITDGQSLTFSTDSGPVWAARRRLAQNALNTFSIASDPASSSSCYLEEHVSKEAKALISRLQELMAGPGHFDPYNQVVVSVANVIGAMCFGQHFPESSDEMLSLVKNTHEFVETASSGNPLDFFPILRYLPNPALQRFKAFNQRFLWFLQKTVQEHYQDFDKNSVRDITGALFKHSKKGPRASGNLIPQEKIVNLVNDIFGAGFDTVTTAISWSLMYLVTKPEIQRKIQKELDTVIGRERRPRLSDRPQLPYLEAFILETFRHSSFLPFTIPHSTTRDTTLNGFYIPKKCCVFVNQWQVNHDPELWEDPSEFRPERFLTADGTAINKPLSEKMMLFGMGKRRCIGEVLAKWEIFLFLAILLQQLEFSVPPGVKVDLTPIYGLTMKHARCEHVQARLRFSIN

[35] = biological target: Cytochrome P450 1A2 (Homo sapiens) (UniProt P05177); remark: listed apart in the source
[36] = Stability in mouse plasma assessed as half life and measured after 120 mins by LC-MS/MS analysis; conditions: 2 h
[37] = Microsomal stability in human liver microsomes assessed as parent compound remaining at 3 uM incubated for 120 mins by LC-MS/MS analysis; conditions: 2 h
Adenosine receptor A3 = biological target: T2, Adenosine receptor A3 (Homo sapiens, UniProt P0DMS8)
T2 sequence (P0DMS8 whole entry): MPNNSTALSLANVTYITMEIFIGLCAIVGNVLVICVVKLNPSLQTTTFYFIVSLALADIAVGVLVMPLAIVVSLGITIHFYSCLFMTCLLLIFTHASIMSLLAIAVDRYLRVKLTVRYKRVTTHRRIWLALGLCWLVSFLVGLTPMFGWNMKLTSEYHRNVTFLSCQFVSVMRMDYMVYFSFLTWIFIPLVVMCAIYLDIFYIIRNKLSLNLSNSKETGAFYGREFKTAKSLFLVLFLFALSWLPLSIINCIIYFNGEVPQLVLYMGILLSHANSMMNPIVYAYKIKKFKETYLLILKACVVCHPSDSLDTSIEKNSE

[38] = biological target: 5-hydroxytryptamine receptor 2B (Homo sapiens, UniProt P41595); assay: Displacement of [3H]-LSD from human 5HT2B expressed in human HEK293 cell membrane incubated for 90 mins by radioligand binding assay; type: cell membranes
Outline: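 Off-target panel run by the NIMH PDSP. Each derivative was first screened at 10 μM in radioligand binding.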

[39] = Protein binding in human plasma assessed as bound fraction at 10 uM and measured for 5 hrs by LC-MS/MS based dialysis analysis
[40] = Protein binding in mouse plasma assessed as bound fraction at 10 uM and measured for 5 hrs by LC-MS/MS based dialysis analysis
[41] = biological target: Sodium-dependent dopamine transporter (Homo sapiens, UniProt Q01959); assay: Displacement of [3H]-Win35428 from human DAT receptor expressed in human HEK293T cell membrane incubated for 90 mins by radioligand binding assay
Mu-type opioid receptor = Mu-type opioid receptor (Homo sapiens, UniProt P35372); assay: Displacement of [3H]-DAMGO from human MOR receptor expressed in human HEK293 cell membrane incubated for 90 mins by radioligand binding assay
[42] = Inhibition of CYP2C9 in mouse liver Microsome using phenacetin as substrate in presence of NADPH by LC-MS/MS analysis
[43] = Inhibition of CYP2C9 in rat liver Microsome using phenacetin as substrate in presence of NADPH by LC-MS/MS analysis
Cytochrome P450 2D6 = Cytochrome P450 2D6 (Homo sapiens, UniProt P10635); assay: Inhibition of CYP2D6 in human liver Microsome using dextromethorphan as substrate in presence of NADPH by LC-MS/MS analysis
[44] = biological target: T3, Adenosine receptor A3 (Homo sapiens) (UniProt P0DMS8); assay: Positive allosteric modulator activity in wild type human A3AR opioid receptor stably expressed in human HEK293 cell membrane assessed as increase in CI-IB-MECA induced [35S]GTPGAgammaS binding to receptor at 10 uM preincubated for 1 hrs with CI-IB-MECA further incubated with [35S]GTPGAgammaS for …; type: cell membranes; conditions: filed as positive allosteric modulator, time 3.0 hrs
T3 sequence (whole entry): T2 sequence (P0DMS8 whole entry)

Translocator protein = Translocator protein (Homo sapiens, UniProt P30536); assay: Inhibition of human TPSO receptor expressed in human HEK293T cell membrane incubated for 90 mins by radioligand binding assay
Chain of Translocator protein (P30536 whole entry): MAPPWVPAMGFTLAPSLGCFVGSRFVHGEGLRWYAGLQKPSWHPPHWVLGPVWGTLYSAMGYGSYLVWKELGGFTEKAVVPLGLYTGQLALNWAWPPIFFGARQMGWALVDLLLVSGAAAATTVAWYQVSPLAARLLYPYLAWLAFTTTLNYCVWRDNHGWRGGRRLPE

Chain of D(3) dopamine receptor (P35462 whole entry): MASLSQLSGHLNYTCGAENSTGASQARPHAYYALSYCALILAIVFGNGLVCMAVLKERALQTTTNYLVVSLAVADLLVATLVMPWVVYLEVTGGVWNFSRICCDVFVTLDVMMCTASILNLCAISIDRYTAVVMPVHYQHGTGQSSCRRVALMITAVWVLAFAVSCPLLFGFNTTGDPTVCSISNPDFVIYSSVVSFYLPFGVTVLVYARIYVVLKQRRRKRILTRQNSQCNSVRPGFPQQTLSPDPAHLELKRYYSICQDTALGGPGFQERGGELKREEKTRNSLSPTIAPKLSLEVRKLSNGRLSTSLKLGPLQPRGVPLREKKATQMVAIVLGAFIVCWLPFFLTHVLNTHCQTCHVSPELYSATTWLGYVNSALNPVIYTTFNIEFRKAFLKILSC
Chain of Sigma non-opioid intracellular receptor 1 (Q99720 whole entry): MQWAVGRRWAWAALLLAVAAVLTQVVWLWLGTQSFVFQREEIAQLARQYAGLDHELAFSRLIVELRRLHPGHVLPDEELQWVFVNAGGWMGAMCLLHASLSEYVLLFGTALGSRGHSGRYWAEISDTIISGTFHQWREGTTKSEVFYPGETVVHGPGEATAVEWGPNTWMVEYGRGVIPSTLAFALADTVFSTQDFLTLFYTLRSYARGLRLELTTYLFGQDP
Chain of Sigma intracellular receptor 2 (Q5BJF2 whole entry): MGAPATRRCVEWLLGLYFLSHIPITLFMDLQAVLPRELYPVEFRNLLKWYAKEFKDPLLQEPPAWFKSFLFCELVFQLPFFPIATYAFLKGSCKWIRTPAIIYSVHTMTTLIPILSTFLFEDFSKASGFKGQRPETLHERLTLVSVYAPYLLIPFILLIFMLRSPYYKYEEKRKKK
Chain of Mu-type opioid receptor (P35372 whole entry): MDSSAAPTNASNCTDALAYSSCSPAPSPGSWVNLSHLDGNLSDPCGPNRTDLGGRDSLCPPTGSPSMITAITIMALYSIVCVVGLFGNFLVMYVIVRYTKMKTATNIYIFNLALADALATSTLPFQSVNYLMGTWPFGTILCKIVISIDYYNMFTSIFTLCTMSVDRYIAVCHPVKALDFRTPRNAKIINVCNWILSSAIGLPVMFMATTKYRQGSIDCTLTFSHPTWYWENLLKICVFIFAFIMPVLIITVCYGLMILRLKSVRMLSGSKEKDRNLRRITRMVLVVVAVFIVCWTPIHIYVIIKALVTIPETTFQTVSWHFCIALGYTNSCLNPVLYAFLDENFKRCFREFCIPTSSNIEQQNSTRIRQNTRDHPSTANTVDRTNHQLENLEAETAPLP
Chain of Cytochrome P450 2D6 (P10635 whole entry): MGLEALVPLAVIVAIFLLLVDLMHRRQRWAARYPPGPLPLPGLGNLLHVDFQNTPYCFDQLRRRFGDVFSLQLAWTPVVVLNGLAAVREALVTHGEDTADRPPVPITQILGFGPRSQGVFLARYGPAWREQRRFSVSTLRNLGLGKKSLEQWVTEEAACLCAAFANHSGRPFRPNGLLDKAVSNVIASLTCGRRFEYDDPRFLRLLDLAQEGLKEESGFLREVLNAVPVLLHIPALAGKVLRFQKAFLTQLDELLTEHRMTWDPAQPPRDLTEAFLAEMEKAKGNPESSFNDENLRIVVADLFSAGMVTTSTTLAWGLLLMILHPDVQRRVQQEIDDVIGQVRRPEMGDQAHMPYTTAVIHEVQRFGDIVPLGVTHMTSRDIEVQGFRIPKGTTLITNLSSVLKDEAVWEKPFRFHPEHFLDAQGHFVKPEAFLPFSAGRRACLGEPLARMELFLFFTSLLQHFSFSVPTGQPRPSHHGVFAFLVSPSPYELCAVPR
Chain of 5-hydroxytryptamine receptor 2B (P41595 whole entry): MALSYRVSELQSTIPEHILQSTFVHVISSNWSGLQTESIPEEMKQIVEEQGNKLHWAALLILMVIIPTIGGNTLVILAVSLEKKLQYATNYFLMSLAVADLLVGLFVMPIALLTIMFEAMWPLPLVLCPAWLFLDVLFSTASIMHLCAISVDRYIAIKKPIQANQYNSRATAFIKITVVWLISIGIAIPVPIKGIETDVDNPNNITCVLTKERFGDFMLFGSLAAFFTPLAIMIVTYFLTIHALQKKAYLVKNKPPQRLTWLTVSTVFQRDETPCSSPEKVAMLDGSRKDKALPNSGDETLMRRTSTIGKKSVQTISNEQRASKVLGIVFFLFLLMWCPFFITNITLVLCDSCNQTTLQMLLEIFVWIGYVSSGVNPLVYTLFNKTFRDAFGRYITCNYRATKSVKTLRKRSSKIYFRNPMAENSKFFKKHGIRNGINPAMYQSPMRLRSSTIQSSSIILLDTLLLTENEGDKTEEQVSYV
Chain of Sodium-dependent dopamine transporter (Q01959 whole entry): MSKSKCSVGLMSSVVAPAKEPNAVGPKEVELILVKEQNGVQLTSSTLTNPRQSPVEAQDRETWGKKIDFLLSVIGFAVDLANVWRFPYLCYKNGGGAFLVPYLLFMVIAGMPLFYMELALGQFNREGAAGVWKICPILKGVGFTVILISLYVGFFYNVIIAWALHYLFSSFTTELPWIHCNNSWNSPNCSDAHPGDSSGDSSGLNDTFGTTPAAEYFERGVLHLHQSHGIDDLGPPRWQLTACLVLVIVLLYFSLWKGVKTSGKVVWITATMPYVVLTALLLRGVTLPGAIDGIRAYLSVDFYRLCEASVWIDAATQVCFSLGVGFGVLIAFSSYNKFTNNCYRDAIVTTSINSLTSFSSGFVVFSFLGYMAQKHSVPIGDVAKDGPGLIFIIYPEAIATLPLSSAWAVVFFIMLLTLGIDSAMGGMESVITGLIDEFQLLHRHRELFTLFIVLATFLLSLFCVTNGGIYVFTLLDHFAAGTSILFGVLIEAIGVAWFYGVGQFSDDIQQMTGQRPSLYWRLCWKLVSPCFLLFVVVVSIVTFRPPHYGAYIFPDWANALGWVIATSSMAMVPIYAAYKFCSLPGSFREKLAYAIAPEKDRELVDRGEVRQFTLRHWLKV
Chain of Voltage-gated inwardly rectifying potassium channel KCNH2 (Q12809 whole entry): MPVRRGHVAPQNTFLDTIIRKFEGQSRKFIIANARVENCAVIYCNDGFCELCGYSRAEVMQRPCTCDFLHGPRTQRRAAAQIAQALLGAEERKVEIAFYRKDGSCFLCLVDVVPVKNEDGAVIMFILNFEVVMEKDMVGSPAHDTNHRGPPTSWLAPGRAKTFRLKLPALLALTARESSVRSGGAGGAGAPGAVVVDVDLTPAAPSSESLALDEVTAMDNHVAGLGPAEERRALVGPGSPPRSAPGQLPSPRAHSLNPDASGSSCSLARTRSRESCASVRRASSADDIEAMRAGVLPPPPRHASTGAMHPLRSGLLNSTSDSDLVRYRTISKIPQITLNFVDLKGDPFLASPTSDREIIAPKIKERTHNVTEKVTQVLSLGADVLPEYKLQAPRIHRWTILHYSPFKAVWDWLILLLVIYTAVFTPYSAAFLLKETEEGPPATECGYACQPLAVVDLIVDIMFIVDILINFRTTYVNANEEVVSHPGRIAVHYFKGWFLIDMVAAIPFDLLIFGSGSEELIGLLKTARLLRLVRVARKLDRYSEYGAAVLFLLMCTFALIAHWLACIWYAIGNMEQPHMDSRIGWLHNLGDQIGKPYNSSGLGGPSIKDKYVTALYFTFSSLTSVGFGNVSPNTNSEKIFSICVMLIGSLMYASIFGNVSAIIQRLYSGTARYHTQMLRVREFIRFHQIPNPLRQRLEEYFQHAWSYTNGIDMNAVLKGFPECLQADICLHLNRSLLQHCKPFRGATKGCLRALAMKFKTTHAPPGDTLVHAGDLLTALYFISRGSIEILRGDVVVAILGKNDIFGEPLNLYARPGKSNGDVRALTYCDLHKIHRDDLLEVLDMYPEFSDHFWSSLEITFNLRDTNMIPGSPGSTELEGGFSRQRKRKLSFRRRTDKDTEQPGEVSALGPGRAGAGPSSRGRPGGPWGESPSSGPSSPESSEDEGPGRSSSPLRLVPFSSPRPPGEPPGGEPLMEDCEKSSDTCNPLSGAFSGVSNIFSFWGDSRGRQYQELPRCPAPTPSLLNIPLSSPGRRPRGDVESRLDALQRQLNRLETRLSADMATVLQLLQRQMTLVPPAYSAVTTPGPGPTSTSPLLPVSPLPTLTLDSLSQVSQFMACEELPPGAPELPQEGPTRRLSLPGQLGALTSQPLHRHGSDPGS

Clc1ccc(Nc2nc3ccccc3c3[nH]c(C4CCCCCCCCCC4)nc23)cc1Cl
pKi (D(3) dopamine receptor): 5.28

Clc1ccc(Nc2nc3ccccc3c3[nH]c(C4CCCCCCCCCCC4)nc23)cc1Cl
pKi (D(3) dopamine receptor): 5.12

Clc1ccc(Nc2nc3ccccc3c3[nH]c(C4CCC=CCC4)nc23)cc1Cl
Tmax [1]: 2 h
Stability [2]: 52.1%
remaining at 24 h [3]: 50%
Stability [4]: 100%
pKi [5]: 5.33
permeability [6]: 78%
solubility [7]: 0.39 µg/mL (≈ 0.921 µM)
t1/2 [8]: 9.55 h
bioavailability at 24 h (in vivo [9]): 47.5%
t1/2 [10]: 3.33 h
pIC50 [11]: 5.22
pIC50 [12]: 5.16
t1/2 [13]: 2.38 h
Cmax [14]: 1780 ng/mL
permeability [15]: 48.1%
Stability [16]: 69.1%
t1/2 [17]: 2.65 h
CL/F [18]: 16.2 mL/min/kg
t1/2 [19]: 3.23 h
t1/2 [20]: 9.67 h
Stability [21]: 83.5%
t1/2 [22]: 3.4 h
Stability [23]: 88.7%
t1/2 [24]: 1.29 h
CL/F [25]: 26.3 mL/min/kg
Stability [26]: 76.4%
Stability [27]: 69.7%
pKi [28]: 6.24
PPB [29]: 99.1%
t1/2 [30]: 1.17 h
t1/2 [31]: 2.6 h
MRT [32]: 3.98 h
bioavailability at 24 h (in vivo [33]): 28.7%
CL/F [34]: 7.45 mL/min/kg
pIC50 (Cytochrome P450 1A2): 5.16
pIC50 [35]: 5.16
t1/2 [36]: 11.6 h
Stability [37]: 81.2%

Clc1ccc(Nc2nc3ccccc3c3[nH]c(C4CCCCC4)nc23)cc1Cl
pKi (Adenosine receptor A3): 5.70

Ic1ccc(Nc2nc3ccccc3c3[nH]c(C4CCCCC4)nc23)cc1
pKi (D(3) dopamine receptor): 6.07

COc1ccc([C@@H]2Sc3ccccc3N(CCN(C)C)C(=O)[C@@H]2OC(C)=O)cc1 [DILTIAZEM]
Stability [23]: 83.9%

CCCC(CCC)c1nc2c(Nc3ccc(Cl)c(Cl)c3)nc3ccccc3c2[nH]1
pKi [5]: 5.83
pKi [28]: 5.87
pKi [38]: 5.87

CC(=O)CC(c1ccccc1)c1c(O)c2ccccc2oc1=O (stereo unspecified) [WARFARIN]
PPB [39]: 96.3%
PPB [40]: 83.6%

Clc1ccc(Nc2nc3ccccc3c3[nH]c([C@@H]4C[C@@H]5CCC[C@@H](C5)C4)nc23)cc1Cl
pKi [41]: 6.33
pKi (Mu-type opioid receptor): 5.14

Clc1ccc(COC(Cn2ccnc2)c2ccc(Cl)cc2Cl)c(Cl)c1 (stereo unspecified) [MICONAZOLE]
pIC50 [42]: 4.42
pIC50 [12]: 5.34
pIC50 [43]: 4.42
pIC50 (Cytochrome P450 1A2): 5.34
pIC50 [35]: 5.34
pIC50 (Cytochrome P450 2D6): 5.79

CCN(CC)CCOC(=O)c1ccc(N)cc1 [PROCAINE]
Stability [21]: 0%
Stability [27]: 0%
t1/2 [36]: 0.00183 h

Clc1ccc(Nc2nc3ccccc3c3[nH]c(C4CC5C=CC4CC5)nc23)cc1Cl (racemic)
Activity [44]: 100%

CCCC(CCC)c1nc2c(Nc3ccc(I)cc3)nc3ccccc3c2[nH]1
pKi (Translocator protein): 6.91
pKi [28]: 6.05

COc1ccc2[nH]c([S+]([O-])Cc3ncc(C)c(OC)c3C)nc2c1 (stereo unspecified) [OMEPRAZOLE]
Stability [16]: 0%
t1/2 [22]: 0.255 h

Clc1ccc(Nc2nc3ccccc3c3[nH]c(C4CCCCCCCC4)nc23)cc1Cl
pKi [5]: 5.29
pKi [28]: 6.04
